Tests used:
Conditions in all cases: stereoisomer not certain
OR5P3 (Homo sapiens) = molecular target: T1, OR5P3 (Homo sapiens) (UniProt Q8WZ94)
T1 sequence (whole entry): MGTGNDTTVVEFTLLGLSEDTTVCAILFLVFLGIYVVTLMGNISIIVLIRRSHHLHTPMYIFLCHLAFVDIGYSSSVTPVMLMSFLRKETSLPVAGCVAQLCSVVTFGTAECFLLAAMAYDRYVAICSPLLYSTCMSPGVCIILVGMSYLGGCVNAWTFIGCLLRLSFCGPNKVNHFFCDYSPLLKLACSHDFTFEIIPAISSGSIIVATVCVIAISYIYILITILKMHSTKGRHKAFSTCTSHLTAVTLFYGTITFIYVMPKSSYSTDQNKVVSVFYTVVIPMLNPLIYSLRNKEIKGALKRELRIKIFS
Summary of the method: (§1)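 Values were gathered from published papers (main text and supplementary material), with extra details requested from the original authors when needed, and checked for typos and inconsistencies. Each receptor–molecule pair is called responsive (active) if the original authors judged the measured signal statistically different from baseline, and non-responsive (inactive) otherwise. Assay methods varied by source, often transient mammalian cell-line luciferase assays. Recorded details include cell line, G-protein, co-transfected protein and tags.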

OR5T1 (Homo sapiens) = OR5T1 (Homo sapiens) (UniProt Q8NG75)
Chain of OR5T1 (Homo sapiens) (Q8NG75 whole entry): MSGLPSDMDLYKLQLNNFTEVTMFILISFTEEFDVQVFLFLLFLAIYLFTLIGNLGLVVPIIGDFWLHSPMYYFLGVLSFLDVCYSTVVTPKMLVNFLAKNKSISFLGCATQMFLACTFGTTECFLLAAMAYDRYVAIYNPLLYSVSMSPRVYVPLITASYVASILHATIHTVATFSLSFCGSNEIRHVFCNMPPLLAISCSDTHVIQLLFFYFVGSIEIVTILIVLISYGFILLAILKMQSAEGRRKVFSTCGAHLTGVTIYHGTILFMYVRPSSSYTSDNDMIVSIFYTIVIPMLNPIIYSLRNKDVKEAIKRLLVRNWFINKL
Summary of the method: as §1

OR5T2 (Homo sapiens) = OR5T2 (Homo sapiens) (UniProt Q8NGG2)
Chain of OR5T2 (Homo sapiens) (Q8NGG2 whole entry): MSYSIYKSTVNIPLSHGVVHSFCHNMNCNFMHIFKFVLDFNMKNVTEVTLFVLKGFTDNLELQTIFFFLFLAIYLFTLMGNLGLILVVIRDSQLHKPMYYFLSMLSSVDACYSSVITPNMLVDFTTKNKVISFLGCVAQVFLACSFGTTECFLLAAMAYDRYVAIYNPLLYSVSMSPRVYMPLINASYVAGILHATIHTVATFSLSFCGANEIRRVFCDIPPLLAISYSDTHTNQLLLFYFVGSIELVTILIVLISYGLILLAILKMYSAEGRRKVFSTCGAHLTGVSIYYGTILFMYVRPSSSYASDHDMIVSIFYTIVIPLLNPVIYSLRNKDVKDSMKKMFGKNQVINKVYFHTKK
Summary of the method: as §1

OR5T3 (Homo sapiens) = OR5T3 (Homo sapiens) (UniProt Q8NGG3)
Chain of OR5T3 (Homo sapiens) (Q8NGG3 whole entry): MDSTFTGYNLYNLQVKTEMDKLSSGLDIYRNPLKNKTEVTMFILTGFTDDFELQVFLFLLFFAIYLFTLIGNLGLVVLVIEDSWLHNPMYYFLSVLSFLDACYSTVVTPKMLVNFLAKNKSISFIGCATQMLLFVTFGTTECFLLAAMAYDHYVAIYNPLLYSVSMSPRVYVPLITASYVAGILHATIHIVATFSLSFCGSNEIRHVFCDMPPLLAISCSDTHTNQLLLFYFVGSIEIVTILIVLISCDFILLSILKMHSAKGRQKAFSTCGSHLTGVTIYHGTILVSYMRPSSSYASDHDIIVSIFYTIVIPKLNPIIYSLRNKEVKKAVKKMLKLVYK
Summary of the method: as §1

OR5V1 (Homo sapiens) = OR5V1 (Homo sapiens) (UniProt Q9UGF6)
Chain of OR5V1 (Homo sapiens) (Q9UGF6 whole entry): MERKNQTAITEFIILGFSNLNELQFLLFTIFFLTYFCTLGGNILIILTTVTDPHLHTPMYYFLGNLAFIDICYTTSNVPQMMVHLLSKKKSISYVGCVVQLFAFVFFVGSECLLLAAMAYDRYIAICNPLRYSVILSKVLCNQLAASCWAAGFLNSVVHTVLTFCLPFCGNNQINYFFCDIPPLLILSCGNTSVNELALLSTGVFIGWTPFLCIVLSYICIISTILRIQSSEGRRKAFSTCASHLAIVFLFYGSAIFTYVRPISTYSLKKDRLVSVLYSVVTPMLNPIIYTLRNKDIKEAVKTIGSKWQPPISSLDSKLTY
Summary of the method: as §1

OR5W2 (Homo sapiens) = OR5W2 (Homo sapiens) (UniProt Q8NH69)
Chain of OR5W2 (Homo sapiens) (Q8NH69 whole entry): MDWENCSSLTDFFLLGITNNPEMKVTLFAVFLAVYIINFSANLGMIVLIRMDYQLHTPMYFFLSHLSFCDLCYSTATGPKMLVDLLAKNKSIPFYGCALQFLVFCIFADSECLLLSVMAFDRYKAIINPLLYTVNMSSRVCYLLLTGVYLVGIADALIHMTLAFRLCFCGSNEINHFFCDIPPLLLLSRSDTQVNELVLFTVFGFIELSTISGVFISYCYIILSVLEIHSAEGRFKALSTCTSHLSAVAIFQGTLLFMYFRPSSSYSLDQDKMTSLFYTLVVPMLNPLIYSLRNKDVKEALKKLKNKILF
Summary of the method: as §1

OR6A2 (Homo sapiens) = OR6A2 (Homo sapiens) (UniProt O95222)
Chain of OR6A2 (Homo sapiens) (O95222 whole entry): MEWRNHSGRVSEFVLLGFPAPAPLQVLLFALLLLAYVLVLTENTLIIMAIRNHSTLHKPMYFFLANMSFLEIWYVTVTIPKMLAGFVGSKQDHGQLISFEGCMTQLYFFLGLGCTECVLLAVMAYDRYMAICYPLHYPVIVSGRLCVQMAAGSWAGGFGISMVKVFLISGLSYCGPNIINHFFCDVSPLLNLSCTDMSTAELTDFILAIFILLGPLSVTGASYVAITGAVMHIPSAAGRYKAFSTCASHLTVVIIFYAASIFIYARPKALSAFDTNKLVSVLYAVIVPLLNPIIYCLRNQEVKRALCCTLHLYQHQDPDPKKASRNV
Summary of the method: as §1

OR6B1 (Homo sapiens) = OR6B1 (Homo sapiens) (UniProt O95007)
Chain of OR6B1 (Homo sapiens) (O95007 whole entry): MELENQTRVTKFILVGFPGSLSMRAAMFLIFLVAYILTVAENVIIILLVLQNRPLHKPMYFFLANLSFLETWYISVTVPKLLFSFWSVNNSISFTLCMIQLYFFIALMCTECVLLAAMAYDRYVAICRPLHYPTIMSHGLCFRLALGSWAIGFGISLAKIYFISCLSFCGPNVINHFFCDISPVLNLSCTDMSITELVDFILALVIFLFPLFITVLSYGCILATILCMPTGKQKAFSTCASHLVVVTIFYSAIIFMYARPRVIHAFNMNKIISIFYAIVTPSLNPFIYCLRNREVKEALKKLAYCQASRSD
Summary of the method: as §1

OR6B2 (Homo sapiens) = OR6B2 (Homo sapiens) (UniProt Q6IFH4)
Chain of OR6B2 (Homo sapiens) (Q6IFH4 whole entry): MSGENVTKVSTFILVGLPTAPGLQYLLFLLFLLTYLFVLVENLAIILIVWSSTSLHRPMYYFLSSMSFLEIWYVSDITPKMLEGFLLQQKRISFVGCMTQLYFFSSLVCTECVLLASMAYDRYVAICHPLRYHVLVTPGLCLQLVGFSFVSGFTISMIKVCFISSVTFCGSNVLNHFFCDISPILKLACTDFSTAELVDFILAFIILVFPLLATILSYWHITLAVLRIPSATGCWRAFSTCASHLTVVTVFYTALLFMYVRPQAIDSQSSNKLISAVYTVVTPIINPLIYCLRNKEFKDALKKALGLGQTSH
Summary of the method: as §1

OR6B3 (Homo sapiens) = OR6B3 (Homo sapiens) (UniProt Q8NGW1)
Chain of OR6B3 (Homo sapiens) (Q8NGW1 whole entry): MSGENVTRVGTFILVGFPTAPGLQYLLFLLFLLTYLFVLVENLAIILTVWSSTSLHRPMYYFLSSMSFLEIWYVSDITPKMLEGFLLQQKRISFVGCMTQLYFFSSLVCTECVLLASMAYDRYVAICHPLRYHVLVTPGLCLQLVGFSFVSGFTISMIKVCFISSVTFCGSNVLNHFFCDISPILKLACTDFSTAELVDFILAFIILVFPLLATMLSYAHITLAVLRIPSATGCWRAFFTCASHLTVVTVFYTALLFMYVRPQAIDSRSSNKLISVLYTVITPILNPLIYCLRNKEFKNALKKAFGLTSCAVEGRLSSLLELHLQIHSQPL
Summary of the method: as §1

OR6C1 (Homo sapiens) = OR6C1 (Homo sapiens) (UniProt Q96RD1)
Chain of OR6C1 (Homo sapiens) (Q96RD1 whole entry): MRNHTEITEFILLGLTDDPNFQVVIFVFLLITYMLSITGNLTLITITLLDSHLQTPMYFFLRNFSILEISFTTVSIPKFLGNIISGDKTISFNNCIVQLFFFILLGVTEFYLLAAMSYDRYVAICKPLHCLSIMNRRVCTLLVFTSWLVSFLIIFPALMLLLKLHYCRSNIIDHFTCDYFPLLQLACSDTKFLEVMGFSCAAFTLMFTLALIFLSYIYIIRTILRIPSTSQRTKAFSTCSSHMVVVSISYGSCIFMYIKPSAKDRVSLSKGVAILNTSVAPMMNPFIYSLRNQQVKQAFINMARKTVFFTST
Summary of the method: as §1

OR6C2 (Homo sapiens) = OR6C2 (Homo sapiens) (UniProt Q9NZP2)
Chain of OR6C2 (Homo sapiens) (Q9NZP2 whole entry): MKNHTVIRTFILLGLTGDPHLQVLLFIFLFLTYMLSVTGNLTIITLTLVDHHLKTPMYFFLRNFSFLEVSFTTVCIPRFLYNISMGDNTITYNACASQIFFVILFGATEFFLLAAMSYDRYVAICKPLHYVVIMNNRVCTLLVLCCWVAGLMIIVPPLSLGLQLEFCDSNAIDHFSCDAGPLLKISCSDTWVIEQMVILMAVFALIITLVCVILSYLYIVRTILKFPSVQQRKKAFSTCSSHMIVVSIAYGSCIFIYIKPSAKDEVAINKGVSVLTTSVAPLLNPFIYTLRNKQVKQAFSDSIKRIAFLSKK
Summary of the method: as §1

OR5P3 L301R = tested on: OR5P3 L301R
Chain of OR5P3 L301R (as listed by the source, stated change not applied): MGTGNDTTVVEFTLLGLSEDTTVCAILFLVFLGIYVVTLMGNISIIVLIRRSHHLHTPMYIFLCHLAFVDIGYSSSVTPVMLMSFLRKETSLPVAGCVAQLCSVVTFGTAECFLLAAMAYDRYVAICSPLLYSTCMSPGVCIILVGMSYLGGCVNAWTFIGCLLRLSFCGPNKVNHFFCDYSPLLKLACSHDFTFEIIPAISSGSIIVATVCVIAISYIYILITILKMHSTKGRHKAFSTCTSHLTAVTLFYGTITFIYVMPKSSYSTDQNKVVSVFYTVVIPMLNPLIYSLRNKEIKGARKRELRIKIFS
Summary of the method: as §1

OR5R1 C122R S128G F184L = tested on: OR5R1 C122R S128G F184L
Summary of the method: as §1

OR5T2 S4G = tested on: OR5T2 S4G
Chain of OR5T2 S4G (as listed by the source): as the sequence (Q8NGG2 whole entry) above, with S4G counted along it
Summary of the method: as §1

OR5W2 R189C = tested on: OR5W2 R189C
Chain of OR5W2 R189C (as listed by the source, stated change not applied): as the sequence (Q8NH69 whole entry) above, with R189C counted along it
Summary of the method: as §1

OR6A2 I50V = tested on: OR6A2 I50V
Chain of OR6A2 I50V (as listed by the source, stated change not applied): as the sequence (O95222 whole entry) above, with I50V counted along it
Summary of the method: as §1

OR6B2 R122C C179R = tested on: OR6B2 R122C C179R
Summary of the method: as §1

OR6B3 T48I R131C = tested on: OR6B3 T48I R131C
Summary of the method: as §1

OR6C1 C130Y H165D V246I = tested on: OR6C1 C130Y H165D V246I
Summary of the method: as §1

Measured: odorant receptor agonist call

CCC1CCC(=O)O1 (stereo not given)
inactive: OR5P3 (Homo sapiens)

Cc1c([N+](=O)[O-])c(C)c([N+](=O)[O-])c(C(C)(C)C)c1[N+](=O)[O-]
inactive: OR5P3 (Homo sapiens) | OR5T1 (Homo sapiens) | OR5T2 (Homo sapiens) | OR5T3 (Homo sapiens) | OR5V1 (Homo sapiens) | OR5W2 (Homo sapiens) | OR6A2 (Homo sapiens) | OR6B1 (Homo sapiens) | OR6B2 (Homo sapiens) | OR6B3 (Homo sapiens) | OR6C1 (Homo sapiens) | OR6C2 (Homo sapiens)

C=CCc1ccccc1
inactive: OR5P3 (Homo sapiens)

O=c1cc(O)c2ccccc2o1
inactive: OR5P3 (Homo sapiens)

C=CCOC(=O)Cc1ccccc1
inactive: OR5P3 (Homo sapiens) | OR5P3 L301R | OR5R1 C122R S128G F184L | OR5T1 (Homo sapiens) | OR5T2 (Homo sapiens) | OR5T2 S4G | OR5T3 (Homo sapiens) | OR5V1 (Homo sapiens) | OR5W2 (Homo sapiens) | OR5W2 R189C | OR6A2 (Homo sapiens) | OR6A2 I50V | OR6B1 (Homo sapiens) | OR6B2 (Homo sapiens) | OR6B2 R122C C179R | OR6B3 (Homo sapiens) | OR6B3 T48I R131C | OR6C1 (Homo sapiens) | OR6C1 C130Y H165D V246I | OR6C2 (Homo sapiens)
